Test results as given in ChEMBL document CHEMBL4145497, “Discovery of 2-aminothiazolyl berberine derivatives as effectively antibacterial agents toward clinically drug-resistant Gram-negative Acinetobacter baumanii” (Eur J Med Chem, 2018).
≈ marks a conversion by molar mass, not a printed value.

Tests used:
[1] = tested on: Staphylococcus aureus; experiment: Antibacterial activity against Staphylococcus aureus ATCC 25923 after 18 to 24 hrs by CLSI two fold serial dilution method; type: functional
[2] = tested on: Bacillus subtilis; experiment: Antibacterial activity against Bacillus subtilis ATCC 21216 after 18 to 24 hrs by CLSI two fold serial dilution method; type: functional
[3] = tested on: Micrococcus luteus; experiment: Antibacterial activity against Micrococcus luteus ATCC 4698 after 18 to 24 hrs by CLSI two fold serial dilution method; type: functional
[4] = tested on: Escherichia coli; experiment: Antibacterial activity against Escherichia coli DH52 after 18 to 24 hrs by CLSI two fold serial dilution method; type: functional
[5] = tested on: Pseudomonas aeruginosa; experiment: Antibacterial activity against Pseudomonas aeruginosa ATCC 27853 after 18 to 24 hrs by CLSI two fold serial dilution method; type: functional
[6] = tested on: Candida albicans; experiment: Antifungal activity against Candida albicans ATCC 76615 by CLSI two fold serial dilution method; type: functional
[7] = tested on: Cyberlindnera jadinii; experiment: Antifungal activity against Candida utilis ATCC 9950 by CLSI two fold serial dilution method; type: functional; conditions: Williopsis jadinii
[8] = tested on: Pichia norvegensis; experiment: Antifungal activity against Candida mycoderma ATCC 96918 by CLSI two fold serial dilution method; type: functional
[9] = tested on: Aspergillus flavus; experiment: Antifungal activity against Aspergillus flavus ATCC 204304 by CLSI two fold serial dilution method; type: functional
[10] = tested on: Saccharomyces cerevisiae; experiment: Antifungal activity against Saccharomyces cerevisiae ATCC 9763 by CLSI two fold serial dilution method; type: functional
[11] = tested on: Candida parapsilosis; experiment: Antifungal activity against Candida parapsilosis ATCC 22019 by CLSI two fold serial dilution method; type: functional; conditions: Lodderomyces parapsilosis
[12] = Aqueous solubility of the compound in phosphate buffer at pH 7.4 after 3 hrs by UV detection assay; type: physicochemical
Procedure, shortened: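 Water solubility measured at physiological pH, with berberine as the control.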

| Structure (SMILES) | MIC [1] [µM] | MIC [2] [µM] | MIC [3] [µM] | MIC [4] [µM] | MIC [5] [µM] | MIC [6] [µM] | MIC [7] [µM] | MIC [8] [µM] | MIC [9] [µM] | MIC [10] [µM] | MIC [11] [µM] | solubility at 3 h [12] [µg/mL] |
| --- | --- | --- | --- | --- | --- | --- | --- | --- | --- | --- | --- | --- |
| C=CCOc1c(OC)cc(/C=N/Nc2nccs2)c2c1CN1CCc3cc4c(cc3C1C2)OCO4 (stereo not drawn) | 30 (≈ 14.7 µg/mL) | 520 (≈ 255 µg/mL) | 130 (≈ 63.8 µg/mL) | 130 (≈ 63.8 µg/mL) | 260 (≈ 128 µg/mL) | 130 (≈ 63.8 µg/mL) | 130 (≈ 63.8 µg/mL) | 520 (≈ 255 µg/mL) | 260 (≈ 128 µg/mL) | 1040 (≈ 510 µg/mL) | 70 (≈ 34.3 µg/mL) | 7020 to 10200 (≈ 14.3 to 20.8 mM) |
| CCOc1c(OC)cc(/C=N/Nc2nccs2)c2c1CN1CCc3cc4c(cc3C1C2)OCO4 (stereo not drawn) | 70 (≈ 33.5 µg/mL) | 530 (≈ 254 µg/mL) | 530 (≈ 254 µg/mL) | 70 (≈ 33.5 µg/mL) | 70 (≈ 33.5 µg/mL) | 70 (≈ 33.5 µg/mL) | 540 (≈ 258 µg/mL) | 540 (≈ 258 µg/mL) | 540 (≈ 258 µg/mL) | 1070 (≈ 512 µg/mL) | 30 (≈ 14.4 µg/mL) | 10200 (≈ 21.3 mM) |
| CCCCOc1c(OC)cc(/C=N/Nc2nccs2)c2c1CN1CCc3cc4c(cc3C1C2)OCO4 (stereo not drawn) | 60 (≈ 30.4 µg/mL) | 250 (≈ 127 µg/mL) | 250 (≈ 127 µg/mL) | 60 (≈ 30.4 µg/mL) | 250 (≈ 127 µg/mL) | 250 (≈ 127 µg/mL) | 250 (≈ 127 µg/mL) | 250 (≈ 127 µg/mL) | 510 (≈ 258 µg/mL) | 510 (≈ 258 µg/mL) | 8 (≈ 4.05 µg/mL) | 7020 to 10200 (≈ 13.9 to 20.1 mM) |
| COc1cc(/C=N/Nc2nccs2)c2c(c1O)CN1CCc3cc4c(cc3C1C2)OCO4 (stereo not drawn) | 140 (≈ 63.1 µg/mL) | 140 (≈ 63.1 µg/mL) | 70 (≈ 31.5 µg/mL) | 280 (≈ 126 µg/mL) | 140 (≈ 63.1 µg/mL) | 140 (≈ 63.1 µg/mL) | 280 (≈ 126 µg/mL) | 140 (≈ 63.1 µg/mL) | 280 (≈ 126 µg/mL) | 570 (≈ 257 µg/mL) | 40 (≈ 18 µg/mL) | 1660 (≈ 3.68 mM) |
